Laboratory results: ChEMBL document CHEMBL1150393, “Evaluation of radiolabeled (hetero)aromatic analogues of N-(2-diethylaminoethyl)-4-iodobenzamide for imaging and targeted radionuclide therapy of melanoma” (J Med Chem, 2008)

How the values were obtained:
Conditions in all cases: in vivo
Kidney [1] = experiment: Biodistribution in kidney of C57BL/6 mouse bearing mouse B16-F0 cells at 0.74 to 0.92 MBq, iv after 24 hrs; type: ADME, organism-based
Summary of the method: (§1)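 Male C57BL6 mice with s.c. left-flank B16-F0 melanoma (5 × 10⁵ cells in PBS). Two mice per time point frozen in liquid nitrogen after CO₂ sacrifice. Eight 40 µm whole-body cryosections per mouse read by multiwire proportional counter. cpm/mm² converted to kBq/g and expressed as %ID/g.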

[2] = Biodistribution in Stomach content of C57BL/6 mouse bearing mouse B16-F0 cells at 0.74 to 0.92 MBq, iv after 72 hrs; type: ADME, organism-based; summary of the method: as §1
[3] = Drug excretion in mouse B16-F0 cells bearing C57BL/6 mouse urine at 0.74 to 0.92 MBq, iv after 72 hrs; type: ADME, organism-based
Summary of the method: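 Urine was collected from two B16-F0 tumour-bearing C57BL6 mice for up to 72 h after iv tail-vein injection of the [¹²⁵I]-labelled compound (0.1 µmol). Samples were counted to give cumulative urinary excretion as %ID.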

[4] = Biodistribution in Stomach content of C57BL/6 mouse bearing mouse B16-F0 cells at 0.74 to 0.92 MBq, iv after 3 hrs; type: ADME, organism-based; summary of the method: as §1
[5] = Ratio of drug level in tumor to liver of C57BL/6 mouse bearing mouse B16-F0 cells at 0.74 to 0.92 MBq, iv after 6 hrs; type: ADME, organism-based
Summary of the method: (§2)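 Tumour and organ radioactive concentrations came from whole-body cryosection counting (40 µm slices, eight per mouse, two mice per time) after tail-vein injection of the [¹²⁵I]-labelled compound (0.1 µmol) into male C57BL6 mice bearing s.c. B16-F0 melanoma. Each value is the ratio of the tumour concentration to the organ concentration.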

Pancreas [6] = experiment: Biodistribution in pancreas of C57BL/6 mouse bearing mouse B16-F0 cells at 0.74 to 0.92 MBq, iv after 6 hrs; type: ADME, organism-based; summary of the method: as §1
[7] = Ratio of drug level in tumor to lung of C57BL/6 mouse bearing mouse B16-F0 cells at 0.74 to 0.92 MBq, iv after 24 hrs; type: ADME, organism-based; summary of the method: as §2
[8] = Biodistribution in tumor of C57BL/6 mouse bearing mouse B16-F0 cells at 0.74 to 0.92 MBq, iv after 3 hrs; type: ADME, organism-based, Neoplasm
Summary of the method: (§3)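 [¹²⁵I]-labelled compound given iv by tail vein (0.1 µmol per mouse) to male C57BL6 mice bearing s.c. B16-F0 flank tumours (5 × 10⁵ cells in PBS). Two mice per time point were killed by CO₂, frozen in liquid nitrogen and cut into 40 µm cryosections, eight slices per mouse. Slice radioactivity was read on a multiwire proportional counter, converted to kBq/g and reported as %ID/g.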

Liver [9] = experiment: Biodistribution in liver of C57BL/6 mouse bearing mouse B16-F0 cells at 0.74 to 0.92 MBq, iv after 3 hrs; type: ADME, organism-based; summary of the method: as §1
Pancreas [10] = experiment: Biodistribution in pancreas of C57BL/6 mouse bearing mouse B16-F0 cells at 0.74 to 0.92 MBq, iv after 3 hrs; type: ADME, organism-based; summary of the method: as §1
[11] = Ratio of drug level in tumor to brain of C57BL/6 mouse bearing mouse B16-F0 cells at 0.74 to 0.92 MBq, iv after 1 hr; type: ADME, organism-based; summary of the method: as §2
Spleen [12] = experiment: Biodistribution in spleen of C57BL/6 mouse bearing mouse B16-F0 cells at 0.74 to 0.92 MBq, iv after 72 hrs; type: ADME, organism-based; summary of the method: as §3
Liver [13] = experiment: Biodistribution in liver of C57BL/6 mouse bearing mouse B16-F0 cells at 0.74 to 0.92 MBq, iv after 6 hrs; type: ADME, organism-based; summary of the method: as §1
[14] = Ratio of drug level in tumor to liver of C57BL/6 mouse bearing mouse B16-F0 cells at 0.74 to 0.92 MBq, iv after 1 hr; type: ADME, organism-based; summary of the method: as §2
Spleen [15] = experiment: Biodistribution in spleen of C57BL/6 mouse bearing mouse B16-F0 cells at 0.74 to 0.92 MBq, iv after 24 hrs; type: ADME, organism-based; summary of the method: as §3
[16] = Biodistribution in uvea of C57BL/6 mouse bearing mouse B16-F0 cells at 0.74 to 0.92 MBq, iv after 24 hrs; type: ADME, organism-based, Uveal tract; summary of the method: as §3
[17] = Ratio of drug level in tumor to liver of C57BL/6 mouse bearing mouse B16-F0 cells at 0.74 to 0.92 MBq, iv after 24 hrs; type: ADME, organism-based; summary of the method: as §2
Liver [18] = experiment: Biodistribution in liver of C57BL/6 mouse bearing mouse B16-F0 cells at 0.74 to 0.92 MBq, iv after 24 hrs; type: ADME, organism-based; summary of the method: as §1
Blood [19] = experiment: Biodistribution in blood of C57BL/6 mouse bearing mouse B16-F0 cells at 0.74 to 0.92 MBq, iv after 1 hr; type: ADME, organism-based; summary of the method: as §1
[20] = Ratio of drug level in tumor to brain of C57BL/6 mouse bearing mouse B16-F0 cells at 0.74 to 0.92 MBq, iv after 6 hrs; type: ADME, organism-based; summary of the method: as §2
Kidney [21] = experiment: Biodistribution in kidney of C57BL/6 mouse bearing mouse B16-F0 cells at 0.74 to 0.92 MBq, iv after 3 hrs; type: ADME, organism-based; summary of the method: as §1
Blood [22] = experiment: Biodistribution in blood of C57BL/6 mouse bearing mouse B16-F0 cells at 0.74 to 0.92 MBq, iv after 6 hrs; type: ADME, organism-based; summary of the method: as §1
[23] = Biodistribution in intestinal content of C57BL/6 mouse bearing mouse B16-F0 cells at 0.74 to 0.92 MBq, iv after 6 hrs; type: ADME, organism-based; summary of the method: as §1
Lung = experiment: Biodistribution in lung of C57BL/6 mouse bearing mouse B16-F0 cells at 0.74 to 0.92 MBq, iv after 24 hrs; type: ADME, organism-based; summary of the method: as §1
Brain = experiment: Biodistribution in brain of C57BL/6 mouse bearing mouse B16-F0 cells at 0.74 to 0.92 MBq, iv after 6 hrs; type: ADME, organism-based; summary of the method: as §1
[24] = Biodistribution in Stomach content of C57BL/6 mouse bearing mouse B16-F0 cells at 0.74 to 0.92 MBq, iv after 24 hrs; type: ADME, organism-based; summary of the method: as §1
[25] = Biodistribution in tumor of C57BL/6 mouse bearing mouse B16-F0 cells at 0.74 to 0.92 MBq, iv after 6 hrs; type: ADME, organism-based, Neoplasm; summary of the method: as §3
[26] = Ratio of drug level in tumor to liver of C57BL/6 mouse bearing mouse B16-F0 cells at 0.74 to 0.92 MBq, iv after 3 hrs; type: ADME, organism-based; summary of the method: as §2
[27] = Ratio of drug level in tumor to liver of C57BL/6 mouse bearing mouse B16-F0 cells at 0.74 to 0.92 MBq, iv after 72 hrs; type: ADME, organism-based; summary of the method: as §2

CCN(CC)CCNC(=O)c1cc2cc([125I])ccc2[nH]1.Cl
Drug uptake (Kidney [1]): 0.83 % ID/g
Drug uptake [2]: 0.04 % ID/g
Activity [3]: 21.5%
Drug uptake [4]: 18.52 % ID/g
Ratio [5]: 2.71
Drug uptake (Pancreas [6]): 1.46 % ID/g
Ratio [7]: 22.05
Drug uptake [8]: 10.2 % ID/g
Drug uptake (Liver [9]): 5.21 % ID/g
Drug uptake (Pancreas [10]): 2.48 % ID/g
Ratio [11]: 1.69
Drug uptake (Spleen [12]): 10.87 % ID/g
Drug uptake (Liver [13]): 3.63 % ID/g
Ratio [14]: 0.7
Drug uptake (Spleen [15]): 1.22 % ID/g
Drug uptake [16]: 8.81 % ID/g
Ratio [17]: 5.07
Drug uptake (Liver [18]): 1.61 % ID/g
Drug uptake (Blood [19]): 1.6 % ID/g
Ratio [20]: 5.38
Drug uptake (Kidney [21]): 4.19 % ID/g
Drug uptake (Blood [22]): 0.67 % ID/g
Drug uptake [23]: 79.85 % ID/g
Drug uptake (Lung): 0.37 % ID/g
Drug uptake (Brain): 0.74 % ID/g
Drug uptake [24]: 2.1 % ID/g
Drug uptake [25]: 9.8 % ID/g
Ratio [26]: 1.96
Ratio [27]: 1.38
